# Data taken from ChEMBL document CHEMBL1154427, “Impact of dual infections on chemotherapeutic efficacy in BALB/c mice infected with major genotypes of Trypanosoma cruzi” (2007).
# Columns and labels:
# Format in all cases: functional
# Trypanosoma cruzi [1] = assay: Antimicrobial activity against Trypanosoma cruzi genotype 19 infected in BALB/c mouse assessed as cure rate
# Method in brief: (§1)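 Mice counted cured when fresh blood examination, hemoculture, blood PCR, ELISA and FC-ALTA were all negative. Mice negative by parasitology and FC-ALTA but positive by ELISA were counted as dissociated and also cured. Observed cure rate per group = cured animals / total infected treated animals × 100. Each genotype combination was run in replicate batches.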
# Trypanosoma cruzi [2] = assay: Antimicrobial activity against Trypanosoma cruzi Bug2148 cl1 and Trypanosoma cruzi MAS cl11 dually infected in BALB/c mouse assessed as cure rate; method in brief: as §1
# Trypanosoma cruzi [3] = assay: Antimicrobial activity against Trypanosoma cruzi genotype 20 infected in BALB/c mouse assessed as cure rate; method in brief: as §1
# Trypanosoma cruzi [4] = assay: Antimicrobial activity against Trypanosoma cruzi genotype 39 and genotype 32 dually infected in BALB/c mouse assessed as cure rate; method in brief: as §1
# Trypanosoma cruzi [5] = assay: Antimicrobial activity against Trypanosoma cruzi 1 and Trypanosoma cruzi 2 dually infected in BALB/c mouse assessed as cure rate; method in brief: as §1
# Trypanosoma cruzi [6] = assay: Antimicrobial activity against Trypanosoma cruzi and Trypanosoma cruzi 2 dually infected in BALB/c mouse assessed as cure rate; method in brief: as §1
# Trypanosoma cruzi [7] = assay: Antimicrobial activity against Trypanosoma cruzi infected in BALB/c mouse assessed as parasitemia remaining by PCR method
# Method in brief: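 Orbital sinus blood taken 30 days after treatment into 6 M guanidine–0.2 M EDTA (pH 8.0), 1:2, and kept at room temperature. PCR used primers S35/S36 with 3.5 mM MgCl2: 5 min at 94°C, then 35 cycles of 95°C/65°C/72°C for 1 min each, then 10 min final extension. Products were resolved on 6% polyacrylamide with silver staining.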
# Trypanosoma cruzi [8] = assay: Antimicrobial activity against Trypanosoma cruzi 1 infected in BALB/c mouse assessed as cure rate; method in brief: as §1
# Trypanosoma cruzi [9] = assay: Antimicrobial activity against Trypanosoma cruzi 1 and Trypanosoma cruzi dually infected in BALB/c mouse assessed as cure rate; method in brief: as §1
# Trypanosoma cruzi [10] = assay: Antimicrobial activity against Trypanosoma cruzi infected in BALB/c mouse assessed as parasitemia remaining by ELISA
# Method in brief: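 Conventional ELISA on sera taken 2 and 3 months after treatment and stored at –20°C. Sera were tested at 1:80 in PBS against an alkaline-extract antigen of Y strain parasites grown to exponential phase in LIT medium. Bound antibody was detected with peroxidase anti-mouse IgG and read at 490 nm. Per-plate cutoff = mean of 10 negative sera + 2 SD.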
# Trypanosoma cruzi [11] = assay: Antimicrobial activity against Trypanosoma cruzi 2 infected in BALB/c mouse assessed as cure rate; method in brief: as §1
# Trypanosoma cruzi [12] = assay: Antimicrobial activity against Trypanosoma cruzi genotype 20 and genotype 19 dually infected in BALB/c mouse assessed as cure rate; method in brief: as §1
# Trypanosoma cruzi [13] = assay: Antimicrobial activity against Trypanosoma cruzi genotype 32 infected in BALB/c mouse assessed as cure rate; method in brief: as §1
# Trypanosoma cruzi [14] = assay: Antimicrobial activity against Trypanosoma cruzi infected in BALB/c mouse assessed as parasitemia remaining in hemoculture
# Method in brief: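 Orbital sinus blood taken 30 days after treatment was inoculated into 3 ml LIT medium and kept at 28°C. Tubes were checked for parasites at days 30, 60, 90 and 120 of culture.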
# Trypanosoma cruzi [15] = assay: Antimicrobial activity against Trypanosoma cruzi infected in BALB/c mouse assessed as cure rate; method in brief: as §1
# Trypanosoma cruzi [16] = assay: Antimicrobial activity against Trypanosoma cruzi genotype 19 and genotype 32 dually infected in BALB/c mouse assessed as cure rate; method in brief: as §1
# Trypanosoma cruzi [17] = assay: Antimicrobial activity against Trypanosoma cruzi 1 dually infected in BALB/c mouse assessed as cure rate; method in brief: as §1
# Trypanosoma cruzi [18] = assay: Antimicrobial activity against Trypanosoma cruzi infected in BALB/c mouse assessed as parasitemia remaining by FC-ALTA
# Method in brief: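 Flow cytometric detection of antibodies to live trypomastigotes, microplate format, on sera taken 3 months after treatment and diluted 1:1,500. IgG was detected with FITC-labelled goat anti-mouse IgG. Read-out was percentage of positive fluorescent parasites, relative to a conjugate-only control; >20% was scored positive. Positive and negative controls ran in each batch.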
# Trypanosoma cruzi [19] = assay: Antimicrobial activity against Trypanosoma cruzi OPS21 cl11 and Trypanosoma cruzi MAS cl11 dually infected in BALB/c mouse assessed as cure rate; method in brief: as §1
# Trypanosoma cruzi [20] = assay: Antimicrobial activity against Trypanosoma cruzi infected in BALB/c mouse assessed as parasitemia remaining in fresh blood
# Method in brief: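 Tail-vein blood examined daily by light microscopy for living trypomastigotes up to day 60 after infection.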
# Trypanosoma cruzi [21] = assay: Antimicrobial activity against Trypanosoma cruzi genotype 19 and genotype 39 dually infected in BALB/c mouse assessed as cure rate; method in brief: as §1
# Trypanosoma cruzi [22] = assay: Antimicrobial activity against Trypanosoma cruzi genotype 39 infected in BALB/c mouse assessed as cure rate; method in brief: as §1
smiles,measurement,setting,value
O=C(Cn1ccnc1[N+](=O)[O-])NCc1ccccc1 [BENZNIDAZOLE],Activity,Trypanosoma cruzi [1],70%
same,Activity,Trypanosoma cruzi [2],83.3%
same,Activity,Trypanosoma cruzi [3],0%
same,Activity,Trypanosoma cruzi [4],59.1%
same,Activity,Trypanosoma cruzi [5],17.4%
same,Activity,Trypanosoma cruzi [6],59.1%
same,Activity,Trypanosoma cruzi [7],93%
same,Activity,Trypanosoma cruzi [8],35.4%
same,Activity,Trypanosoma cruzi [9],24%
same,Activity,Trypanosoma cruzi [10],96.4%
same,Activity,Trypanosoma cruzi [11],70%
same,Activity,Trypanosoma cruzi [12],0%
same,Activity,Trypanosoma cruzi [13],70%
same,Activity,Trypanosoma cruzi [14],79.3%
same,Activity,Trypanosoma cruzi [15],54.4%
same,Activity,Trypanosoma cruzi [16],22.7%
same,Activity,Trypanosoma cruzi [17],<33%
same,Activity,Trypanosoma cruzi [18],99%
same,Activity,Trypanosoma cruzi [19],14.3%
same,Activity,Trypanosoma cruzi [20],19.8%
same,Activity,Trypanosoma cruzi [21],25.9%
same,Activity,Trypanosoma cruzi [22],50%
